This is an account of results in PubChem BioAssay.

The source made the active and inactive calls.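 Rule for the calls, unless noted: active = GFP response above 150% of the DMSO level; inconclusive = fewer than 70 events counted for a yeast strain; inactive = the rest.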

A short description of assay [1]: hit retest on RPL19A-GFP reporter strain – cell-based, S. cerevisiae, flow cytometry, cherry picks, mother/daughter gates, confirmation (AID 2270;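 active = GFP response below 50% of the DMSO control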). Conditions: 3 h, at 10 µM, stronger effect = lower value, 100 = same GFP as DMSO wells. In general terms: A flow cytometer gives signals particle by particle.
Assay [2] can be described thus: yeast TOR pathway reporter LAP4-GFP change – cell-based, cherry picks, flow cytometry, mother/daughter gates, confirmation (AID 2271;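 active = GFP response above 150% of the DMSO control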;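 note: ratio of sample to DMSO plate mean so 100% equals DMSO level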). The note with it: S. cerevisiae LAP4-GFP strain, 3 h, at 10 µM, stronger effect = higher value, 100 means same as DMSO control. An outline of the steps:
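Material: Alexa Fluor 633-labelled Saccharomyces cerevisiae GFP-fusion strain, single-plex | Amount: Yeast cells seeded at OD600 of 0.2 | Buffer or medium: SC growth medium | Schedule: 3 h exposure, 30 °C | Measured by: HT flow cytometry, GFP fluorescence channel | Evaluation: % GFP response vs DMSO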

The nature of assay [3]: TOR pathway reporter MEP2-GFP, retest of hits – S. cerevisiae, flow cytometry GFP, cherry picks, confirmation (AID 2272;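 active = GFP response above 150% of the DMSO control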;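 note: ratio of well signal to plate DMSO mean so 100% equals DMSO level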). The note with it: S. cerevisiae MEP2-GFP strain, 3 h, at 10 µM, stronger effect = higher value.
Assay [4] can be described thus: yeast AGP1-GFP fluorescence change, single-dose – cell-based, flow cytometry, S. cerevisiae, cherry picks, confirmation (AID 2273).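 Note: median GFP channel fluorescence over the whole cell population gate.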 The note with it: S. cerevisiae AGP1-GFP strain, 3 h, at 10 µM.
Assay [5] can be described thus: TOR pathway CIT2 reporter hit retest – S. cerevisiae, GFP fusion, cherry picks, mother/daughter gates, confirmation (AID 2274). The note with it: S. cerevisiae CIT2-GFP strain, flow cytometry, 3 h, at 10 µM, stronger effect = higher value.
The mark [6] stands for this setting: measured here: daughter cell gate.
The mark [7] stands for this setting: measured here: mother cell gate.
Where [8] appears, read: measured here: daughter cell gate response.
The mark [9] stands for this setting: measured here: mother cell gate response.

As to `CCOc1ccc(/C=C/C(=O)c2c(O)cc(C)oc2=O)cc1`, the GFP response vs DMSO is 95.1% (inactive) in assay [1], 96.1% in assay [1] (setting [6]), 94.6% in assay [1] (setting [7]) and 106% (inactive) in assay [3]. Besides, the results for the GFP response relative to DMSO in assay [2], in assay [2] (setting [8]) and in assay [2] (setting [9]) were 120% (inactive), 113% and 126%, respectively. Moreover, the GFP response, % of DMSO in assay [4] was 107% (inactive); in assay [5] it was 93.1% (inactive); in assay [5] (setting [6]), 94%; in assay [5] (setting [7]) it was 92.6%.

As for `COc1ccc(/C=C/C(=O)C2C(=O)C=C(C)OC2=O)cc1O` (stereo not drawn), the GFP response vs DMSO in assay [1] was 101% (inactive); in assay [1] (setting [6]) it was 102%; in assay [1] (setting [7]), 101%; in assay [3], 112% (inactive). Moreover, the results for the GFP response relative to DMSO in assay [2], in assay [2] (setting [8]) and in assay [2] (setting [9]) were 123% (inactive), 118% and 125%, respectively. The GFP response, % of DMSO in assay [4] was 101% (inactive); in assay [5], 101% (inactive); in assay [5] (setting [6]), 104%; in assay [5] (setting [7]), 96.8%.

Take `Cc1nc2ccc(Br)cn2c1C(=O)N/N=C\c1ccccc1Cl`: the GFP response vs DMSO was 95.4% (inactive) in assay [1], 95.6% in assay [1] (setting [6]), 96.6% in assay [1] (setting [7]) and 96.2% (inactive) in assay [3]. The GFP response relative to DMSO in assay [2] is 94.1% (inactive); in assay [2] (setting [8]) it was 94.4%; in assay [2] (setting [9]), 96.1%. The GFP response, % of DMSO in assay [4] is 98% (inactive); in assay [5] it was 99.7% (inactive); in assay [5] (setting [6]), 99.1%; in assay [5] (setting [7]), 99.7%.

Take `COC(=O)c1ccc(NC(=O)c2nc(S(=O)(=O)Cc3cccc(C)c3)ncc2Cl)cc1`: the GFP response vs DMSO in assay [1] is 98.4% (inactive); in assay [1] (setting [6]), 96.1%; in assay [1] (setting [7]), 98.7%; in assay [3] it was 100% (inactive). Besides, the GFP response relative to DMSO is 103% (inactive) in assay [2], 102% in assay [2] (setting [8]) and 106% in assay [2] (setting [9]). For the same molecule, the GFP response, % of DMSO in assay [4] is 95.7% (inactive); in assay [5] it was 88.7% (inactive); in assay [5] (setting [6]), 88.3%; in assay [5] (setting [7]), 86.9%.

Consider `Cn1c(N2CCCC2)nc2c1c(=O)n(Cc1ccc(Cl)cc1)c(=O)n2C`, for which the GFP response vs DMSO is 91.8% (inactive) in assay [1], 84.5% in assay [1] (setting [6]), 87.5% in assay [1] (setting [7]) and 94.7% (inactive) in assay [3]. Moreover, the GFP response relative to DMSO was 126% (inactive) in assay [2], 109% in assay [2] (setting [8]) and 121% in assay [2] (setting [9]). In addition, the GFP response, % of DMSO is 98.4% (inactive) in assay [4], 81.4% (inactive) in assay [5], 77.5% in assay [5] (setting [6]) and 76% in assay [5] (setting [7]).

Regarding `CCOC(=O)C1=C(C)N=C2SC(C(=O)OC)=CC(=O)N2C1c1ccc(F)cc1` (stereo not drawn), the GFP response vs DMSO in assay [1] was 103% (inactive); in assay [1] (setting [6]), 101%; in assay [1] (setting [7]) it was 100%; in assay [3] it was 91.3% (inactive). Further, the GFP response relative to DMSO in assay [2] is 119% (inactive); in assay [2] (setting [8]), 110%; in assay [2] (setting [9]), 124%. Moreover, the GFP response, % of DMSO in assay [4] is 90.2% (inactive); in assay [5], 96.5% (inactive); in assay [5] (setting [6]), 94.8%; in assay [5] (setting [7]) it was 94.4%.

For `CCNC(=O)/C(C#N)=C/c1c(N2CCN(Cc3ccc4c(c3)OCO4)CC2)nc2c(C)cccn2c1=O`, the GFP response vs DMSO was 101% (inactive) in assay [1], 99.2% in assay [1] (setting [6]), 103% in assay [1] (setting [7]) and 102% (inactive) in assay [3]. For the same molecule, the values for the GFP response relative to DMSO in assay [2], in assay [2] (setting [8]) and in assay [2] (setting [9]) were 99.8% (inactive), 97.2% and 101%, respectively. Further, the GFP response, % of DMSO in assay [4] was 100% (inactive); in assay [5] it was 104% (inactive); in assay [5] (setting [6]), 101%; in assay [5] (setting [7]), 104%.

Consider `CCc1cccc2sc(N3CCN(C(=O)c4ccc([N+](=O)[O-])o4)CC3)nc12`, for which the GFP response vs DMSO in assay [1] is 82.5% (inactive); in assay [1] (setting [6]), 85.9%; in assay [1] (setting [7]), 70.2%; in assay [3], 172% (inactive). Moreover, the figures for the GFP response relative to DMSO in assay [2], in assay [2] (setting [8]) and in assay [2] (setting [9]) were 251% (active), 125% and 222%, respectively. The GFP response, % of DMSO is 108% (inactive) in assay [4], 108% (inactive) in assay [5], 99.3% in assay [5] (setting [6]) and 102% in assay [5] (setting [7]).
